FID counter: displaces DNA intercalator in HCV helicase counter-screen; inhibition, % at 7.9 µM; hit rate 0.17% among 290,000; DNA fluorescent intercalator displacement, fluorescence; in the data active = inhibition above about 37%;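 note: 0% = vehicle and 100% = reference compound; higher means more ethidium bromide displaced from hairpin DNA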
VIM-2 inhibitor: blocks Pseudomonas aeruginosa VIM-2 metallo-beta-lactamase; purified VIM-2, nitrocefin hydrolysis, epi-absorbance fluorescence; inhibition, % at 5.6 µM; hit rate 0.89% among 290,000; AID 1527;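 active = inhibition above the mean of all tested compounds plus 3 SD, cutoff set per screening run, cut at about 7.5% in these data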;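 note: red hydrolysis product quenches plate fluorescence so inhibitors raise well fluorescence; 0% = enzyme with DMSO and 100% = DMSO without enzyme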
IMP-1 inh-1: inhibitors of Pseudomonas aeruginosa IMP-1 metallo-beta-lactamase; AID 1556; hit rate 0.45% among 290,000; inhibition, % at 5.6 µM; purified IMP-1, nitrocefin hydrolysis, epi-absorbance fluorescence;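 active = inhibition above the mean plus 3 SD of all compounds in the same screening run, cut at about 4.5% in these data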;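 note: 0% = IMP-1 with DMSO and 100% = DMSO wells lacking enzyme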
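System: purified recombinant IMP-1 beta-lactamase. Medium: Zinc- and detergent-supplemented HEPES buffer, pH 7.1. Compound: one 5.6 µM dose […]. Schedule: 15 min preincubation plus 25 min reaction at 25 °C. Technique: Epi-absorbance fluorescence, 480 nm excitation, 530 nm emission.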
RAD54 branch: blocks human RAD54 Holliday junction branch migration; hit rate 0.14% among 360,000; inhibition, % at 10.4 µM; AID 602329; Q92698; FAM/BHQ fluorescence;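 active = mean normalized replicate activity at least 40 and at least half of replicates scoring 40 or more; inconclusive = only one of the two criteria met; inactive = mean below 40 and under half of replicates reaching 40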;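 note: 0% = median of neutral control wells and 100% = median of positive control wells; inhibitors cause a drop in the FAM fluorescence signal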
PvdQ inh: blocks Pseudomonas aeruginosa PvdQ acylase activity. purified PvdQ acylase, fluorescence plate reader. hit rate 0.063% among 340,000. inhibition, % at 10 µM. AID 488965; in the data active = inhibition above about 30%, passing the limit was not always enough; inconclusive = no clear call, values can overlap the other calls;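 note: 0% = vehicle neutral wells and 100% = reference inhibitor wells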
IMP-1 inh-2: blocks IMP-1 metallo-beta-lactamase in VIM-2 selectivity screen; shares compounds with VIM-2 inhibitor; inhibition, % at 5.6 µM; 1,300 tested, under 10 active; purified IMP-1, nitrocefin hydrolysis, epi-absorbance fluorescence; AID 1856; call rule not given here;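 note: 0% = enzyme with vehicle and 100% = vehicle without enzyme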
VIM-2 FRET inh: counter-screen for VIM-2 inhibitors: epi-absorbance artifacts via FRET; purified VIM-2, CCF2 FRET substrate hydrolysis; inhibition, % at 5.6 µM; hit rate 23% among 1,300; shares compounds with VIM-2 inhibitor;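 active = inhibition above the mean of all tested compounds plus 3 SD, cut at about 19% in these data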;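 note: 0% = VIM-2 plus DMSO and 100% = no enzyme wells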
TEM-1 counter-1: selectivity counter-screen for VIM-2 inhibitors: E. coli TEM-1 inhibitors; shares compounds with VIM-2 inhibitor; hit rate 3% among 1,300; inhibition, % at 5.6 µM; Purified TEM-1, nitrocefin hydrolysis, epi-absorbance fluorescence;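 active = inhibition above that campaign's mean inhibition plus 3 SD, cut at about 0.46% in these data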;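 note: 0% = TEM-1 with DMSO and 100% = TEM-1 with 100 µM potassium clavulanate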
VIM-2 inh conf: confirmation of P. aeruginosa VIM-2 metallo-beta-lactamase inhibitors; shares compounds with VIM-2 inhibitor; purified VIM-2, nitrocefin hydrolysis, epi-absorbance; inhibition, % at 5.6 µM; hit rate 96% among 1,300; AID 2187;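 active = inhibition of the VIM-2 beta-lactamase enzyme above about 11% from the earlier first-round screen, limit read from the data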;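 note: 0% = VIM-2 with DMSO and 100% = buffer wells without enzyme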
VIM-2 inh confirm: VIM-2 inhibition, confirmation assay; shares compounds with IMP-1 inh-1; purified VIM-2 enzyme, nitrocefin absorbance; inhibition, % at 5.6 µM; hit rate 73% among 200; AID 1860; in the data active = inhibition above about 8%;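 note: 0% = enzyme with vehicle and 100% = no enzyme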
TEM-1 counter-2: blocks E. coli TEM-1 beta-lactamase, VIM-2 IMP-1 counter-screen | shares compounds with IMP-1 inh-1 | nitrocefin absorbance inhibition | inhibition, % at 5.6 µM | hit rate 50% among 200; in the data active = inhibition above about 0.66%
IMP-1 confirm: confirmation of P. aeruginosa IMP-1 metallo-beta-lactamase inhibitors; purified IMP-1 enzyme, absorbance substrate hydrolysis; hit rate 60% among 200; shares compounds with IMP-1 inh-1; inhibition, % at 5.6 µM; in the data active = inhibition above about 4.9%;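 note: 0% = enzyme with vehicle and 100% = vehicle without enzyme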
DNA binding: DNA binding artifact in Rad54 counter-screen | shares compounds with RAD54 branch | Acridine orange-DNA displacement, fluorescence polarization, 20 min | AC50, µM (series often up to 35 µM), inactives show at the highest dose activity change, negative = DNA binding | hit rate 8% among 460 | AID 651673;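 active = signal drop giving an AC50 within twice the top valid tested concentration of each sample, actives reach about 35 µM in these data; inactive = activity opposite to expected, plus the rest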;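 note: polarization loss reports compound binding to salmon sperm DNA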
Starred values were filed as active, the others as inactive; i = inactive; u = inconclusive; x = no result given. An excerpt weighted towards active compounds, which were near 1% of everything screened.

SMILES	FID counter	VIM-2 inhibitor	IMP-1 inh-1	RAD54 branch	PvdQ inh	VIM-2 inh confirm	TEM-1 counter-2	IMP-1 confirm	others
CCC(c1c(C)n(C)n(-c2ccccc2)c1=O)c1c(C)n(C)n(-c2ccccc2)c1=O	0	36*	39*	5	-5	-2	-4	-4
N=c1oc2ccc(Br)cc2cc1C(=O)NCc1ccc(F)cc1	-2	1	-1	-6	-7	x	x	x
CC(=O)N(CC1CCC1)C[C@H]1N[C@H](CO)[C@@H]1c1ccc(C2=CCCC2)cc1	x	x	x	-1	x	x	x	x
CCS(=O)(=O)N1CCN(Cc2ccncc2)CC1	6	-4	-3	4	-10	x	x	x
O=C(O)c1c(C(=O)O)c(-c2ccc(Cl)c(Cl)c2)n2c1CSC2	-12	57*	4.9*	-14	-5	55*	-1	3
Cn1cc(/C=C/c2cc[n+](C)cc2)c2cc(F)ccc21	17	11*	5.7*	i	8	14*	4.7*	7.5*
NC(COCc1ccccc1)c1csc(Nc2nncc3ccccc23)n1 (stereo not given)	x	x	x	1	x	x	x	x
c1ccc(-c2nc(NCCCn3ccnc3)c3oc4ccccc4c3n2)cc1	18	19*	-5	u	6	x	x	x	IMP-1 inh-2=-2;VIM-2 FRET inh=-26;TEM-1 counter-1=-6;VIM-2 inh conf=35*;DNA binding=-15%
CCc1ccccc1NC(=O)c1cccc(N2C(=O)C3C4CCC(C4)C3C2=O)c1 (stereo not given)	-10	1	-2	4	-6	x	x	x
Cn1c(N)c(C#N)c2c(c1=S)CSC(C)(C)C2	6	0	0	1	1	x	x	x
C/C=C/c1ccc2c(c1)O[C@@H](CN(C)C(=O)Nc1cc(F)ccc1F)[C@H](C)CN([C@@H](C)CO)S2(=O)=O	x	x	x	-14	x	x	x	x
CCc1cc(=O)oc2c(C)c(OC(C)C(=O)N3CCC[C@@H]3C(=O)O)ccc12 (stereo not given in full)	-20	1	0	0	5	x	x	x
CCN(CC)CCOC(=O)c1ccc(N/C=C(/C#N)c2nc(-c3cc4ccccc4oc3=O)cs2)cc1	19	42*	13*	-7	-12	52*	-5	11*
CO[C@@H]1CN(C)C(=O)c2ccc(NC(=O)C3CC3)cc2OC[C@@H](C)N(Cc2cccc(F)c2)C[C@@H]1C	x	x	x	-7	x	x	x	x
COc1ccc(CN(C)C[C@H]2Oc3ccc(NS(=O)(=O)c4ccc(F)cc4)cc3C(=O)N([C@H](C)CO)C[C@H]2C)cc1	x	x	x	6	x	x	x	x
CN(/N=C/c1ccc(-c2ccc([N+](=O)[O-])cc2)o1)c1ccccc1	7	26*	30*	-15	-9	17*	27*	16*
COc1ccc(-c2cc(NC=O)c3ncc(-c4cccc(C(=O)NCCN(C)C)c4)n3c2)cc1	x	x	x	69*	x	x	x	x	DNA binding=17%
CCn1c(=S)sc2c(=O)n(CC(=O)Nc3ccccc3C(F)(F)F)c(C)nc21	-6	21*	41*	-1	-14	19*	0	24*
COc1ccccc1NC(=O)N[C@H]1CC[C@H](CCNS(=O)(=O)c2ccccc2)O[C@H]1CO	x	x	x	7	x	x	x	x
O=C1c2ccccc2-c2onc3ccc(NCCCn4ccnc4)c1c23	69*	55*	4.6*	x	x	89*	69*	56*
